Experiments:
MCF7 = experiment: In vitro Inhibition on growth of human MCF 7 breast carcinoma cell line; type: functional, cell-based
Procedure, shortened: (§1)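 Monolayer cultures in DMEM with 10% FBS, 2 mM L-glutamine, penicillin/streptomycin, 37 °C, 5% CO2. Cells plated on day 0 at densities set by doubling time (1 × 10⁴/mL HeLa, Hep-2, MiaPaCa-2, SW 620; 2 × 10⁴/mL MCF-7; 3 × 10⁴/mL WI 38). Compound added at five 10-fold dilutions (10^-8 to 10^-4 mol/L) for 72 h. MTT read at 570 nm, converted to percentage growth versus time-zero and untreated controls. Quadruplicate points, three experiments. IC50 by linear regression.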

SW-620 [1] = experiment: In vitro Inhibition on growth of human SW 620 colon carcinoma cell line; type: functional, cell-based; procedure, shortened: as §1
HeLa [2] = experiment: In vitro Inhibition on growth of human HeLa cervical carcinoma cell line; type: functional, cell-based; procedure, shortened: as §1
[3] = In vitro Inhibition on growth of human WI 38 diploid fibroblast cell line; type: functional, cell-based; procedure, shortened: as §1
[4] = In vitro Inhibition on growth of human Hep 2 laryngeal carcinoma cell line; type: functional; procedure, shortened: as §1
MIA PaCa-2 [5] = experiment: In vitro Inhibition on growth of human MiaPaCa-2 pancreatic carcinoma cell line; type: functional, cell-based; procedure, shortened: as §1
HeLa [6] = experiment: Percentage of apoptosis induced by compound in HeLa cell line after at 5 uM concentration 72 h; type: functional, Homo sapiens
Procedure, shortened: (§2)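 Annexin-V assay after 72 h exposure to 5 or 10 µM. Cells washed with PBS, pelleted, and stained with Annexin-V-fluorescein plus propidium iodide in Hepes buffer. Scored by fluorescence microscopy: Annexin-V-positive cells counted as apoptotic, Annexin-V/PI double-positive as necrotic. Apoptotic fraction given as percentage of total cells.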

HeLa [7] = experiment: Percentage of apoptosis induced by compound in HeLa cell line after at 10 uM concentration 72 h; type: functional, Homo sapiens; procedure, shortened: as §2
SW-620 [8] = experiment: Percentage of apoptosis induced by compound in SW 620 cell line at 5 uM concentration after 72 h; type: functional, Homo sapiens; procedure, shortened: as §2
SW-620 [9] = experiment: Percentage of apoptosis induced by compound in SW 620 cell line at 10 uM concentration after 72 h; type: functional, Homo sapiens; procedure, shortened: as §2
MIA PaCa-2 [10] = experiment: Percentage of apoptosis induced by compound in MiaPaCa-2 cell line at 5 uM concentration after 72 h; type: functional, Homo sapiens; procedure, shortened: as §2
MIA PaCa-2 [11] = experiment: Percentage of apoptosis induced by compound in MiaPaCa-2 cell line at 10 uM concentration after 72 h; type: functional, Homo sapiens; procedure, shortened: as §2

SMILES | IC50 (MCF7) | IC50 (SW-620 [1]) | IC50 (HeLa [2]) | IC50 [3] | IC50 [4] | IC50 (MIA PaCa-2 [5]) | Apoptosis (HeLa [6]) | Apoptosis (HeLa [7]) | Apoptosis (SW-620 [8]) | Apoptosis (SW-620 [9]) | Apoptosis (MIA PaCa-2 [10]) | Apoptosis (MIA PaCa-2 [11])
CC(C)/N=C(/N)c1ccc2c(Cl)c(C(=O)Nc3ccc(Br)cc3)sc2c1 | 2.62 µM | 4.18 µM | 3.05 µM | 3.64 µM | 3.14 µM | 2.54 µM | – | – | – | – | – | –
Cc1ccc(NC(=O)c2sc3cc(/C(N)=N\C(C)C)ccc3c2Cl)cc1 | 7.26 µM | 3.54 µM | 2.35 µM | 2.03 µM | 2.96 µM | 5.11 µM | – | – | – | – | – | –
N#Cc1ccc2c(Cl)c(C(=O)Nc3ccc(Br)cc3)sc2c1 | > 100 µM | > 100 µM | > 100 µM | 5.99 µM | > 100 µM | > 100 µM | – | – | – | – | – | –
Cc1ccc2c(Cl)c(C(=O)Nc3ccc(/C(N)=N\C(C)C)cc3)sc2c1 | 3.49 µM | 3.53 µM | 3 µM | 3.3 µM | 3.94 µM | 4.44 µM | – | – | – | – | – | –
CC(C)/N=C(/N)c1ccc2nc(O)c3sc4cc(C#N)ccc4c3c2c1 | > 100 µM | > 100 µM | 6.14 µM | ≥ 100 µM | ≥ 100 µM | 42.1 µM | – | – | – | – | – | –
COC(=O)c1ccc2c(Cl)c(C(=O)Nc3ccccc3)sc2c1 | > 100 µM | 95.5 µM | > 100 µM | 53.6 µM | > 100 µM | > 100 µM | – | – | – | – | – | –
COc1ccc2c(Cl)c(C(=O)Nc3ccc(C(=N)NC(C)C)cc3)sc2c1 | 3.7 µM | 3.86 µM | 2.7 µM | 4.01 µM | 2.55 µM | 4.67 µM | – | – | – | – | – | –
CC(C)/N=C(/N)c1ccc2nc(O)c3sc4cc(Br)ccc4c3c2c1 | 5.78 µM | 6.84 µM | 1.7 µM | 19 µM | 6.95 µM | 3.71 µM | – | – | – | – | – | –
COC(=O)c1ccc2c(c1)sc1c(O)nc3ccc(C(=N)NC(C)C)cc3c12 | 65.1 µM | 48.8 µM | 4.79 µM | > 100 µM | 45.9 µM | 5.64 µM | 12% | 17% | 7% | 9% | 4% | 13%
COC(=O)c1ccc(NC(=O)c2sc3cc(C#N)ccc3c2Cl)cc1 | > 100 µM | 4.62 µM | 24.1 µM | 2.71 µM | 59.1 µM | > 100 µM | 6% | 52% | 6% | 71% | 3% | 9%
CC(C)/N=C(/N)c1ccc2nc(O)c3sc4ccccc4c3c2c1 | 1.36 µM | 32.2 µM | 25.3 µM | ≥ 100 µM | 16.6 µM | 7.3 µM | 9% | 11% | 9% | 13% | 4% | 11%
CC(C)/N=C(/N)c1ccc(NC(=O)c2sc3cc(C#N)ccc3c2Cl)cc1 | 23.9 µM | 8.02 µM | 22.2 µM | 25.1 µM | 21 µM | 8.72 µM | – | – | – | – | – | –
CC(C)/N=C(/N)c1ccc2c(Cl)c(C(=O)Nc3ccccc3)sc2c1 | 1.27 µM | 4.57 µM | 4.26 µM | 4.7 µM | 23.8 µM | 7.23 µM | – | – | – | – | – | –
CC(C)/N=C(/N)c1ccc2c(c1)sc1c(O)nc3ccc(/C(N)=N\C(C)C)cc3c12 | 78.5 µM | ≥ 100 µM | 31.6 µM | ≥ 100 µM | > 100 µM | 86.9 µM | – | – | – | – | – | –
COc1ccc(NC(=O)c2sc3cc(C#N)ccc3c2Cl)cc1 | 17.6 µM | > 100 µM | 40.4 µM | 23.4 µM | 48.4 µM | 90.9 µM | – | – | – | – | – | –
